Results from ChEMBL document CHEMBL3244313, “Synthesis of some carbon-3 substituted 1,4-benzodiazepin-2-ones and their central nervous system effects” (J Med Chem, 1979).
The source made the active and inactive calls. No cut-off for these calls is given here.

Experiments:
Mus musculus [1] = assay: Anticonvulsant activity in po dosed albino Swiss-Webster mouse assessed as reduction of pentylenetetrazole-induced seizure; type: functional, organism-based
Method in brief: (§1)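 Oral dosing in male and female albino Swiss-Webster mice weighing 25–30 g, six mice per group. ED50 determined with 95% confidence limits.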

Mus musculus [2] = assay: Anticonvulsant activity in po dosed albino Swiss-Webster mouse assessed as reduction of maximum electro shock-induced seizure; type: functional, organism-based; method in brief: as §1
Mus musculus [3] = assay: Anticonvulsant activity in po dosed albino Swiss-Webster mouse assessed as reduction of minimum electro shock-induced seizure; type: functional, organism-based; method in brief: as §1
Mus musculus [4] = assay: Muscle relaxing activity in po dosed albino Swiss-Webster mouse; type: functional, organism-based; method in brief: as §1
Mus musculus [5] = assay: Potency index, ratio of chlordiazepoxide ED50 to compound ED50 for behavioral activity in po dosed albino Swiss-Webster mouse by fighting test; type: functional
Mus musculus [6] = assay: Potency index, ratio of chlordiazepoxide ED50 to compound ED50 for hypnotic activity in po dosed albino Swiss-Webster mouse; type: functional
[7] = Toxicity in po dosed albino Swiss-Webster mouse; type: organism-based; details: in vivo
[8] = 1-Octanol-aqueous phosphate buffer partition coefficient, log P of the compound at pH 7.35; type: physicochemical
Method in brief: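 Concentrations in each phase (C_oct, C_w) measured by UV spectrophotometry. P_oct = C_oct/C_w, reported as log P_oct.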

Mus musculus [9] = assay: Potency index, ratio of chlordiazepoxide ED50 to compound ED50 for anticonvulsant activity in po dosed albino Swiss-Webster mouse assessed as reduction of pentylenetetrazole-induced seizure; type: functional
Mus musculus [10] = assay: Potency index, ratio of chlordiazepoxide ED50 to compound ED50 for anticonvulsant activity in po dosed albino Swiss-Webster mouse assessed as reduction of maximum electro shock-induced seizure; type: functional
Mus musculus [11] = assay: Potency index, ratio of chlordiazepoxide ED50 to compound ED50 for anticonvulsant activity in po dosed albino Swiss-Webster mouse assessed as reduction of minimum electro shock-induced seizure; type: functional
Mus musculus [12] = assay: Potency index, ratio of chlordiazepoxide ED50 to compound ED50 for muscle relaxing activity in po dosed albino Swiss-Webster mouse; type: functional

Row | SMILES | Activity (Mus musculus [1]) | Activity (Mus musculus [2]) | Activity (Mus musculus [3]) | Activity (Mus musculus [4]) | Ratio ED50 (Mus musculus [5]) | Ratio ED50 (Mus musculus [6]) | LD50 [7] [µmol/kg] | logD [8] | Ratio ED50 (Mus musculus [9]) | Ratio ED50 (Mus musculus [10]) | Ratio ED50 (Mus musculus [11]) | Ratio ED50 (Mus musculus [12])
1 | CC1(C)OCC(COC2N=C(c3ccccc3Cl)c3cc(Cl)ccc3NC2=O)O1 (centres undefined) | inactive | inactive | inactive | inactive | 2.3 | 2 | 7590 | 2.48 | – | – | – | –
2 | CN1C(=O)C(OCC2COC(C)(C)O2)N=C(c2ccccc2)c2cc(Cl)ccc21 (centres undefined) | inactive | inactive | inactive | inactive | 1.9 | 2.3 | 9160 | 2.37 | – | – | – | –
3 | O=C1Nc2ccc(Cl)cc2C(c2ccccc2Cl)=NC1OCCO (centres undefined) | – | – | – | – | 17.8 | 0.65 | 9360 | 2.04 | 33.6 | 1.2 | 2.8 | 1.86
4 | O=C1Nc2ccc(Cl)cc2C(c2ccccc2)=NC1OC(=O)C(Cl)(Cl)Cl (centres undefined) | – | – | – | – | 1.92 | 0.73 | 6850 | – | 16.5 | 5.7 | 1.32 | 1.6
5 | CC(=O)OC[C@H]1O[C@@H](OCCOC2N=C(c3ccccc3)c3cc(Cl)ccc3NC2=O)[C@H](OC(C)=O)[C@@H](OC(C)=O)[C@@H]1OC(C)=O (mixture of isomers) | – | – | – | – | 1.83 | 0.76 | 17200 | – | 13.8 | 3.4 | 1.02 | 0.75
6 | O=C1Nc2ccc(Cl)cc2C(c2ccccc2Cl)=NC1OCC(O)CO (centres undefined) | – | – | – | – | 15.3 | 0.58 | 7820 | 1.96 | 36.8 | 4.68 | 0.86 | 1.25
7 | CC1(C)OCC(COC2N=C(c3ccccc3)c3cc(Cl)ccc3NC2=O)O1 (centres undefined) | inactive | inactive | inactive | inactive | 1.7 | 0.52 | 9980 | 2.14 | – | – | – | –
8 | CN1C(=O)C(OCCO)N=C(c2ccccc2)c2cc(Cl)ccc21 (centres undefined) | – | – | – | – | 1.5 | 0.4 | 17400 | 1.98 | 12.5 | 0.8 | 8.3 | 1.1
9 | CN1CCN=C(c2ccccc2)c2cc(Cl)ccc21 [MEDAZEPAM] | – | – | – | – | 1 | 0.3 | 5240 | 4.05 | 6.2 | 0.81 | 0.32 | 1.3
10 | CNC1=Nc2ccc(Cl)cc2C(c2ccccc2)=[N+]([O-])C1 [CHLORDIAZEPOXIDE] | – | – | – | – | – | – | – | 2.5 | – | – | – | –
11 | CN1C(=O)C(OC(=O)C(Cl)(Cl)Cl)N=C(c2ccccc2)c2cc(Cl)ccc21 (centres undefined) | – | – | – | – | 1.3 | 0.9 | 5600 | – | 15.3 | 5.2 | 1.62 | 1.93
12 | O=C1Nc2ccc(Cl)cc2C(c2ccccc2)=NC1OCC(O)CO (centres undefined) | – | – | – | – | 1.4 | 0.51 | 16600 | 1.71 | 12.5 | 2.3 | 0.52 | 0.7
13 | CC(=O)OC[C@H]1O[C@H](OCCOC2N=C(c3ccccc3)c3cc(Cl)ccc3NC2=O)[C@H](OC(C)=O)[C@@H](OC(C)=O)[C@@H]1OC(C)=O (mixture of isomers) | – | – | – | – | 1.78 | 0.9 | 17300 | – | 13.4 | 3.6 | 0.98 | 0.68
14 | CN1C(=O)C(OCC(O)CO)N=C(c2ccccc2)c2cc(Cl)ccc21 (centres undefined) | – | – | inactive | – | 1 | 0.42 | 16000 | 1.74 | 10.3 | 0.38 | – | 0.8
15 | O=C1Nc2ccc(Cl)cc2C(c2ccccc2)=NC1OCCO (centres undefined) | – | – | – | – | 1.7 | 0.35 | 18100 | 1.99 | 10.3 | 0.58 | 0.4 | 1.3
